Results published in ChEMBL document CHEMBL2176900, “Design and synthesis of a novel series of bicyclic heterocycles as potent γ-secretase modulators” (J Med Chem, 2012).
Calls of active or inactive are those of the source. No cut-off for these calls is given here.

Columns and labels:
Rattus norvegicus [1] = assay: Antialzheimer activity in Sprague-Dawley rat assessed as amyloid beta 42 level in brain at 10 mg/kg, po at 2 hrs by ELISA relative to control; assay type: functional
Outline: (§1)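 Male Sprague-Dawley rats (180-220 g), fasted overnight, were given 10 mg/kg by gastric intubation as a 5 mg/mL suspension in 0.5% methocellulose. At 2, 4, 7 and 25 h, 50 μL CSF was taken from the cisterna magna under isoflurane, then brain was collected. Aβ37/38/40/42 were measured by MesoScale Discovery sandwich immunoassays. Results are mean % change versus T = 0 h, n = 5.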

Canis familiaris [2] = assay: Antialzheimer activity in beagle dog assessed as amyloid beta 38 level in cerebrospinal fluid at 20 mg/kg, po at 8 hrs by ELISA relative to control
Salmonella typhimurium = assay: Genotoxicity against Salmonella typhimurium by AMES 2 test; assay type: toxicity, organism-based; settings: salmonella enterica subsp. enterica serovar typhimurium
[3] = Thermodynamic solubility in buffer at pH 7.4; assay type: physicochemical; settings: read-out: Therm_solubility
Outline: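 Thermodynamic solubility was measured in pH 4.0 and pH 7.4 buffers, 0.01 N HCl, and fasted-state and fed-state simulated intestinal fluids (FaSSIF, FeSSIF). Results are in […].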

Mus musculus [4] = assay: Antialzheimer activity in CD1 mouse assessed as amyloid beta 42 level in brain at 10 mg/kg, po at 48 hrs by ELISA relative to control; assay type: functional
Outline: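 Male CD1 mice, fasted overnight, received a single 10 or 30 mg/kg oral dose. Brain was sampled at an added 48 h time point. The DEA-soluble brain fraction was neutralized and Aβ42 was measured by sandwich ELISA with fluorogenic read-out. Values are % versus vehicle.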

Plasma = assay: Plasma concentration in CD1 mouse at 30 mg/kg, po at 48 hrs by LC-MS/MS analysis; assay type: ADME, organism-based; parameters: dose 30 mg/kg, route oral; settings: in vivo, BLD = below limit of detection
Outline: (§2)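 Mice received a single 10 or 30 mg/kg oral dose. Plasma was sampled at several time points up to 48 h, with EDTA plasma obtained by centrifugation at 1900g, 10 min, 4 °C. Compound was quantified by LC-MS/MS, n = 4.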

[5] = Plasma concentration in beagle dog at 20 mg/kg, po at 24 hrs; assay type: ADME, organism-based, Canis lupus familiaris; parameters: dose 20 mg/kg, route oral
Rattus norvegicus [6] = assay: Antialzheimer activity in Sprague-Dawley rat assessed as amyloid beta 38 level in brain at 10 mg/kg, po at 25 hrs by ELISA relative to control; assay type: functional; outline: as §1
Rattus norvegicus [7] = assay: Antialzheimer activity in Sprague-Dawley rat assessed as amyloid beta 40 level in CSF at 10 mg/kg, po at 4 hrs by ELISA relative to control; assay type: functional; outline: as §1
[8] = Fraction unbound in rat plasma; assay type: ADME, cell-free
[9] = Inhibition of notch processing up to 10 uM
Liver microsomes = assay: Drug metabolism in human liver microsome assessed as reactive metabolite formation by gultathione-trapping assay; assay type: ADME
Rattus norvegicus [10] = assay: Antialzheimer activity in Sprague-Dawley rat assessed as amyloid beta 42 level in brain at 10 mg/kg, po at 4 hrs by ELISA relative to control; assay type: functional; outline: as §1
[11] = Fraction unbound in human plasma; assay type: ADME, cell-free
Brain = assay: Drug uptake in Sprague-Dawley rat brain at 10 mg/kg, po at 25 hrs by LC-MS/MS analysis; assay type: ADME, organism-based; parameters: dose 10 mg/kg, route oral; settings: in vivo, BLD = below limit of detection
Outline: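 Overnight-fasted male Sprague–Dawley rats (180–220 g) were dosed 10 mg/kg by gastric intubation of a 5 mg/mL suspension in 0.5% methocellulose. Rats were anesthetized with isoflurane, CSF was taken from the cisterna magna, then they were decapitated. Brain compound levels were measured as in the mouse assay. n = 5.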

[12] = Plasma concentration in CD1 mouse at 30 mg/kg, po at 24 hrs by LC-MS/MS analysis; assay type: ADME, organism-based; parameters: dose 30 mg/kg, route oral; outline: as §2
[13] = Drug uptake in CD1 mouse brain at 10 mg/kg, po at 4 hrs by LC-MS/MS analysis; assay type: ADME, organism-based; parameters: dose 10 mg/kg, route oral; settings: read-out: Drug uptake
Outline: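 Overnight-fasted male CD1 mice received one oral dose (10 or 30 mg/kg) in 20% Captisol. After sacrifice, the left brain hemisphere was stored at −18 °C. Compound level was quantified by a qualified LC-MS/MS method, alongside EDTA plasma spun at 1900g, 4 °C. n = 4 per time point.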

[14] = target: Voltage-gated inwardly rectifying potassium channel KCNH2 (Homo sapiens, UniProt Q12809); assay: Displacement of [3H]dofetilide to human ERG expressed in HEK293 cells; assay type: cell-based
Voltage-gated inwardly rectifying potassium channel KCNH2, sequence (Q12809 whole entry): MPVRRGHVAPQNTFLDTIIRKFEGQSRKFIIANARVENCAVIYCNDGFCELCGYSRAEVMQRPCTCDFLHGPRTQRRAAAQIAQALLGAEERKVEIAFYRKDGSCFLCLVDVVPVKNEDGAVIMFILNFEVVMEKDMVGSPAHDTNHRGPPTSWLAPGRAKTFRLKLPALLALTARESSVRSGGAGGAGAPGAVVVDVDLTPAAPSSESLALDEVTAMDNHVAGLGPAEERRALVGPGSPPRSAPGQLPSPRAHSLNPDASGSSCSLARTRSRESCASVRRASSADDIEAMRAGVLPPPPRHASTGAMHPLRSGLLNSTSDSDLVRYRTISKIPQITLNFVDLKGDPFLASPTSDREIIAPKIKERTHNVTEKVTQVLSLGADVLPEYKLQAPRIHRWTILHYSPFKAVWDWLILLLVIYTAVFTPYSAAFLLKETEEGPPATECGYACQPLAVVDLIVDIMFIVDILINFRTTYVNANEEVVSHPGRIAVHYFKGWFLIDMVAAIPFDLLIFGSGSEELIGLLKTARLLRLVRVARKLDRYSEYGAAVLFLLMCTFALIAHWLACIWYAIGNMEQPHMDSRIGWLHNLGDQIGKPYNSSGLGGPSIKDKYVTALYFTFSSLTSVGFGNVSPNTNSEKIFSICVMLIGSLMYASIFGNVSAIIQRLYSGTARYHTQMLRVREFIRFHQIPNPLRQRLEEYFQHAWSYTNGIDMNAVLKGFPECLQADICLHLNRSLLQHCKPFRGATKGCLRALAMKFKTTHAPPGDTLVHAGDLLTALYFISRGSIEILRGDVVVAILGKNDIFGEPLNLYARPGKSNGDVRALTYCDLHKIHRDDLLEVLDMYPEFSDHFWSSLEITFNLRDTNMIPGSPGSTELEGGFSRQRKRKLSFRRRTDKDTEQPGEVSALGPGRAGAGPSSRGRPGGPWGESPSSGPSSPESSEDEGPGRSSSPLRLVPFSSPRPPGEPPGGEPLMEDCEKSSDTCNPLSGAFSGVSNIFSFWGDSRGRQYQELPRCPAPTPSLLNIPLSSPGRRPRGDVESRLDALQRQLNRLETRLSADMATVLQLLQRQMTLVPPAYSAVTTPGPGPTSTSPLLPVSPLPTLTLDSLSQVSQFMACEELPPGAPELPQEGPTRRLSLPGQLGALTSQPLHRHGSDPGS

[15] = Plasma concentration in CD1 mouse at 10 mg/kg, po at 4 hrs by LC-MS/MS analysis; assay type: ADME, organism-based; parameters: dose 10 mg/kg, route oral
Mus musculus [16] = assay: Inhibition of gamma-secretase in CD1 mouse assessed as total amyloid beta level in brain at 10 mg/kg, po at 4 hrs by ELISA relative to control; assay type: functional; parameters: scale not given: the % may be the effect or the level left
Outline: (§3)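 Fasted male CD1 SPF mice were dosed orally at 10 or 30 mg/kg in 20% Captisol. Right hemisphere was homogenized in 0.4% DEA/50 mM NaCl and the high-speed supernatant neutralized. Aβtotal ELISA used N-terminal JRF/rAβ/2 capture, biotinylated 4G8 and streptavidin-peroxidase, then a fluorogenic substrate (ex 320/em 420 nm). Standards spanned 10000–0.3 pg/mL. Values are % change vs T = 0 h, n = 4.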

Canis familiaris [17] = assay: Antialzheimer activity in beagle dog assessed as amyloid beta 42 level in cerebrospinal fluid at 20 mg/kg, po at 24 hrs by ELISA relative to control
Rattus norvegicus [18] = assay: Antialzheimer activity in Sprague-Dawley rat assessed as amyloid beta 38 level in CSF at 10 mg/kg, po at 7 hrs by ELISA relative to control; assay type: functional; outline: as §1
Rattus norvegicus [19] = assay: Antialzheimer activity in Sprague-Dawley rat assessed as amyloid beta 38 level in CSF at 10 mg/kg, po at 4 hrs by ELISA relative to control; assay type: functional; outline: as §1
Rattus norvegicus [20] = assay: Antialzheimer activity in Sprague-Dawley rat assessed as amyloid beta 38 level in brain at 10 mg/kg, po at 7 hrs by ELISA relative to control; assay type: functional; outline: as §1
Rattus norvegicus [21] = assay: Antialzheimer activity in Sprague-Dawley rat assessed as amyloid beta 37 level in CSF at 10 mg/kg, po at 4 hrs by ELISA relative to control; assay type: functional; outline: as §1
Mus musculus [22] = assay: Inhibition of gamma-secretase in CD1 mouse assessed as total amyloid beta level in brain at 30 mg/kg, po at 24 hrs by ELISA relative to control; assay type: functional; parameters: scale not given: the % may be the effect or the level left; outline: as §3

In the case of COc1nc(Nc2cccc3c2nc(-c2ccc(F)cc2)n3C)ccc1-n1cnc(C)c1, the Activity (Rattus norvegicus [1]) is reported as 75%, the Activity (Canis familiaris [2]) is reported as 184% and the Activity (Salmonella typhimurium) is reported as “Non-toxic”. For the same compound, the solubility thermodynamic [3] was less than 1 µg/mL, the Activity (Mus musculus [4]) was 101% and the Cp (Plasma) was “BLD”. It also gave a concentration at 24 h [5] of 40 nM, an Activity (Rattus norvegicus [6]) of 105% and an Activity (Rattus norvegicus [7]) of 60%. For the same compound, the fraction unbound [8] was 0.0004, the inhibition [9] was “inactive” and the Drug metabolism (Liver microsomes) was “Not Active”. The Activity (Rattus norvegicus [10]) was 64%, the fraction unbound [11] was 0.0013 and the Drug uptake (Brain) was “BLD”. It also gave a concentration at 24 h [12] of 310 nM, a concentration at 4 h [13] of 2800 nM and an IC50 [14] of 8.5 µM. For the same compound, the concentration at 4 h [15] was 5.3 µM, the Activity (Mus musculus [16]) was 94% and the Activity (Canis familiaris [17]) was 89%. It also gave an Activity (Rattus norvegicus [18]) of 153%, an Activity (Rattus norvegicus [19]) of 179% and an Activity (Rattus norvegicus [20]) of 127%. It also gave an Activity (Rattus norvegicus [21]) of 955% and an Activity (Mus musculus [22]) of 104%.
